Experimental data reported in ChEMBL document CHEMBL4004822, “Thienopyrimidinone Based Sirtuin-2 (SIRT2)-Selective Inhibitors Bind in the Ligand Induced Selectivity Pocket” (J Med Chem, 2017).
Activity calls are given as the source filed them. The calls are words filed in the database; no cut-off is given here.

Assays:
[1] = target: T1, NAD-dependent protein deacetylase sirtuin-2 (Homo sapiens) (UniProt Q8IXJ6); assay: Inhibition of recombinant human C-terminal His-tagged SIRT2 (50 to 389 end residues) expressed in Escherichia coli at 10 uM using p53 derived (379 to 382 residues) fluorogenic peptide substrate RHKK(Ac)-AMC preincubated for 10 mins followed by substrate addition in presence of NAD+ by fluorescence assay relative to control
T1 sequence (whole entry): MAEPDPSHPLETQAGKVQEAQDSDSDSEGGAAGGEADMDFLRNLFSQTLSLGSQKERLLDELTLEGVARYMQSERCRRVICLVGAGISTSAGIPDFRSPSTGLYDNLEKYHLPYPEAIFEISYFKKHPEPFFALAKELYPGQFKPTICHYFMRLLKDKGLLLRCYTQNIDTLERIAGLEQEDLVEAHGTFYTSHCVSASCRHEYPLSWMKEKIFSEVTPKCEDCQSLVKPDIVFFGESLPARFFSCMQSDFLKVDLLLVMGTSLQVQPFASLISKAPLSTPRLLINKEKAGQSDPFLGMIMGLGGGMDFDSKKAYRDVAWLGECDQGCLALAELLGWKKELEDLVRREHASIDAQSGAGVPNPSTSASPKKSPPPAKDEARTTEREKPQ
Outline: (§1)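 Two-step fluorogenic assay with p53 379–382 RHKK(Ac)-AMC. Compound (from 10 mM DMSO stock) preincubated ~10 min with human SIRT before substrate addition. Developer then releases fluorophore, read at ex 360/em 460 nm.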

[2] = target: T2, NAD-dependent protein deacetylase sirtuin-2 (Homo sapiens, UniProt Q8IXJ6); assay: Inhibition of recombinant human C-terminal His-tagged SIRT2 (50 to 389 end residues) expressed in Escherichia coli using p53 derived (379 to 382 residues) fluorogenic peptide substrate RHKK(Ac)-AMC preincubated for 10 mins followed by substrate addition in presence of NAD+ by fluorescence assay; outline: as §1
T2 sequence (Q8IXJ6 whole entry): T1 sequence (whole entry)

[3] = target: T3, NAD-dependent protein deacetylase sirtuin-1 (Homo sapiens, UniProt Q96EB6); assay: Inhibition of recombinant human N-terminal His-tagged SIRT1 (1 to 747 end residues) expressed in Escherichia coli using p53 derived (379 to 382 residues) fluorogenic peptide substrate RHKK(Ac)-AMC preincubated for 10 mins followed by substrate addition in presence of NAD+ by fluorescence assay; outline: as §1
T3 sequence (Q96EB6 whole entry): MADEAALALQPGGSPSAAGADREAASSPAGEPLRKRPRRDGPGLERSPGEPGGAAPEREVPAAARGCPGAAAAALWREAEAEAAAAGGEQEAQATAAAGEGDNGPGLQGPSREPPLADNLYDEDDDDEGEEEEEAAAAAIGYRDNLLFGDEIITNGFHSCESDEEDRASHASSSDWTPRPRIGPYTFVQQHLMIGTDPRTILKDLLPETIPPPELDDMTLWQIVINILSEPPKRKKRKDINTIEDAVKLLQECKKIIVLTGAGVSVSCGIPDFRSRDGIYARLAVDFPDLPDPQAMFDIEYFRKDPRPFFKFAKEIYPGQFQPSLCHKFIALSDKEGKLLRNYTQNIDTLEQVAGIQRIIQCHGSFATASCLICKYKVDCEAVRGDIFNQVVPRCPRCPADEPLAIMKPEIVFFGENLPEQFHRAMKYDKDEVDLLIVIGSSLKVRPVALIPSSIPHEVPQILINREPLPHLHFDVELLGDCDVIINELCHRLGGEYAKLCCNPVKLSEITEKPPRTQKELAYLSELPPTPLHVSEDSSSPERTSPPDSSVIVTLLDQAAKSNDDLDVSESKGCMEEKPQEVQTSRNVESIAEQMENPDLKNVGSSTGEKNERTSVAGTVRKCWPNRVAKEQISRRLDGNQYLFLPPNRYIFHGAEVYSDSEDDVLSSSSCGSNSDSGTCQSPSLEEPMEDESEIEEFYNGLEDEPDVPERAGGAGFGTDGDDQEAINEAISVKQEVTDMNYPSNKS

[4] = target: T1, NAD-dependent protein deacetylase sirtuin-2 (Homo sapiens); assay: Inhibition of SIRT2 in human MCF7 cells assessed as increase in alpha-tubulin K40 acetylation level at 20 uM after 24 hrs in presence of TSA by Western blot analysis; assay type: cell-based
Outline: (§2)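 MCF-7 cells (ATCC, authenticated) kept in DMEM with 10% FCS, penicillin/streptomycin and 2 mM glutamine at 37 °C under 10% CO2. Treated 24 h with compound at 0, 1, 10, 20, 30 or 50 μM plus 50 nM TSA to block non-sirtuin HDACs. NP40 lysates (20 μg protein, BCA-quantified) run on SDS-PAGE and Western blotted for acetyl-K40 α-tubulin, total α-tubulin and β-actin; ECL detection.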

[5] = target: T1, NAD-dependent protein deacetylase sirtuin-2 (Homo sapiens); assay: Inhibition of SIRT2 in human MCF7 cells assessed as increase in alpha-tubulin K40 acetylation level at 50 uM after 24 hrs in presence of TSA by Western blot analysis; assay type: cell-based; outline: as §2
[6] = target: NAD-dependent protein deacylase sirtuin-5, mitochondrial (Homo sapiens, UniProt Q9NXA8); assay: Inhibition of recombinant human N-terminal His-tagged SIRT5 (37 to 310 end residues) expressed in Escherichia coli using Ac-K(Succ)-AMC as substrate in presence of NAD+ by fluorescence assay
[7] = target: T2, NAD-dependent protein deacetylase sirtuin-2; assay: Inhibition of recombinant human C-terminal His-tagged SIRT2 (50 to 389 end residues) expressed in Escherichia coli using tubulin-K40 peptide in presence of NAD+
[8] = target: T4, NAD-dependent protein deacetylase sirtuin-3, mitochondrial (Homo sapiens, UniProt Q9NTG7); assay: Inhibition of recombinant human N-terminal GST-tagged SIRT3 (101 to 399 residues) expressed in Escherichia coli using p53 derived (379 to 382 residues) fluorogenic peptide substrate RHKK(Ac)-AMC) preincubated for 10 mins followed by substrate addition in presence of NAD+ by fluorescence assay
T4 sequence (Q9NTG7 whole entry): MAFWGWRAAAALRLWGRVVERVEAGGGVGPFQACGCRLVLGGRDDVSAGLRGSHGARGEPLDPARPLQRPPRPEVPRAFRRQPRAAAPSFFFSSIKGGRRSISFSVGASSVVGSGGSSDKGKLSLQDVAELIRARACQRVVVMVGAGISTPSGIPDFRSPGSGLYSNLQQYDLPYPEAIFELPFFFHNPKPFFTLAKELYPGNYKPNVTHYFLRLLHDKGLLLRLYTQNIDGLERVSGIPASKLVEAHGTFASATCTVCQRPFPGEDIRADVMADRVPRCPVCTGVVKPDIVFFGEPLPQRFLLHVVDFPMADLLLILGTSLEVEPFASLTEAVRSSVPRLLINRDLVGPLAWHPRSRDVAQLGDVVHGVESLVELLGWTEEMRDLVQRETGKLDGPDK

Homo sapiens [9] = species on record: Homo sapiens; assay: Selectivity ratio of IC50 for recombinant human N-terminal GST-tagged SIRT3 (101 to 399 residues) expressed in Escherichia coli to IC50 for recombinant human C-terminal His-tagged SIRT2 (50 to 389 end residues) expressed in Escherichia coli
[10] = target: T2, NAD-dependent protein deacetylase sirtuin-2; assay: Inhibition of recombinant human C-terminal His-tagged SIRT2 (50 to 389 end residues) expressed in Escherichia coli in presence of NAD+ by enzyme coupled SIRT-Glo assay
Homo sapiens [11] = species on record: Homo sapiens; assay: Selectivity ratio of IC50 for recombinant human N-terminal His-tagged SIRT1 (1 to 747 end residues) expressed in Escherichia coli to IC50 for recombinant human C-terminal His-tagged SIRT2 (50 to 389 end residues) expressed in Escherichia coli
[12] = target: T1, NAD-dependent protein deacetylase sirtuin-2 (Homo sapiens); assay: Inhibition of SIRT2 in human MCF7 cells assessed as increase in alpha-tubulin K40 acetylation level at 1 to 50 uM after 24 hrs in presence of TSA by Western blot analysis; assay type: cell-based; outline: as §2
[13] = target: T1, NAD-dependent protein deacetylase sirtuin-2 (Homo sapiens); assay: Inhibition of SIRT2 in human MCF7 cells assessed as increase in alpha-tubulin K40 acetylation level at 10 to 50 uM after 24 hrs in presence of TSA by Western blot analysis; assay type: cell-based; outline: as §2
[14] = target: T1, NAD-dependent protein deacetylase sirtuin-2 (Homo sapiens); assay: Inhibition of SIRT2 in human MCF7 cells assessed as increase in alpha-tubulin K40 acetylation level after 24 hrs in presence of TSA by Western blot analysis; assay type: cell-based; outline: as §2
[15] = target: T3, NAD-dependent protein deacetylase sirtuin-1; assay: Inhibition of human SIRT1 (133 to 747 residues) using (Z-Lys(Acetyl)-AMC) as substrate after 4 hrs in presence of NAD+ by fluorescence assay
[16] = target: NAD-dependent protein deacylase sirtuin-6 (Homo sapiens, UniProt Q8N6T7); assay: Inhibition of human SIRT6 (13 to 308 residues) using Ac-EALPKK(Myristoyl)TGG-NH2 as substrate after 10 mins in presence of NAD+ by fluorescence assay
[17] = target: T3, NAD-dependent protein deacetylase sirtuin-1; assay: Inhibition of human SIRT1
Outline: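 Compounds were pre-incubated with human SIRT about 10 min before substrate addition, then developer added. Read ex 360/em 460 nm; activity relative to DMSO; sigmoidal 10-dose IC50, n = 2; suramin positive control.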

Sequence of NAD-dependent protein deacylase sirtuin-5, mitochondrial (Q9NXA8 whole entry): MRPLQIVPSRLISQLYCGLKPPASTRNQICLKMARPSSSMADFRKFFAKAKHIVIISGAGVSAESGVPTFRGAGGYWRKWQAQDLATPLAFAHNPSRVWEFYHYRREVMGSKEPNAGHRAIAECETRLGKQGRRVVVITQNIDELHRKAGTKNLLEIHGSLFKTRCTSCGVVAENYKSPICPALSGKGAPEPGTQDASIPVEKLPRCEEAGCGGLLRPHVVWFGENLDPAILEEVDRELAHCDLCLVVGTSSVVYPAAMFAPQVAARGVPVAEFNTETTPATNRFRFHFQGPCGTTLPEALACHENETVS
Sequence of NAD-dependent protein deacylase sirtuin-6 (Q8N6T7 whole entry, the tested form may be a part): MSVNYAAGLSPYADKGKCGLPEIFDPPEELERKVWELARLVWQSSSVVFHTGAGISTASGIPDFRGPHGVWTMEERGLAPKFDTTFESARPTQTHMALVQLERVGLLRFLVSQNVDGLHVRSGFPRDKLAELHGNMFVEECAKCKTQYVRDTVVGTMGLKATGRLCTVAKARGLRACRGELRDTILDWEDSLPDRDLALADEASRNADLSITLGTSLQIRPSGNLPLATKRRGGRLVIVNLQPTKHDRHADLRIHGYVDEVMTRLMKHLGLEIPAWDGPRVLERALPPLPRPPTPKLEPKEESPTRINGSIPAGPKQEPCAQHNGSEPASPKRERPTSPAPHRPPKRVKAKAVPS

Compound: COc1ccc(Cn2cnc3sc4c(c3c2=O)CCC(NC2CCCC2)C4)c2ccccc12 (stereo not given)
- inhibition [1]: 94%
- IC50 [2]: 0.73 µM
- IC50 [3]: 13.8 µM

Compound: COc1ccc2ccccc2c1Cn1cnc2sc3c(c2c1=O)CCC(NCc1cccnc1)C3 (stereo not given)
- inhibition [4]: Active
- inhibition [5]: inactive
- IC50 [6]: > 100 µM
- Ki [7]: 0.62 µM
- IC50 [8]: > 100 µM
- Ratio IC50 (Homo sapiens [9]): > 100
- IC50 [3]: > 100 µM
- IC50 [10]: 0.17 µM
- Ratio IC50 (Homo sapiens [11]): > 100

Compound: O=c1c2c3c(sc2ncn1Cc1ccccc1)CC(NCC1CCCO1)CC3 (stereo not given)
- inhibition [1]: 22%
- inhibition [12]: inactive

Compound: COc1ccc(Cn2cnc3sc4c(c3c2=O)CCC(NCc2c(C)noc2C)C4)c2ccccc12 (stereo not given)
- inhibition [13]: Active
- inhibition [1]: 96%
- IC50 [2]: 0.58 µM
- IC50 [8]: 18 µM
- Ratio IC50 (Homo sapiens [9]): 31
- IC50 [3]: 129 µM
- inhibition [14]: Dose-dependent effect
- Ratio IC50 (Homo sapiens [11]): 222

Compound: Cc1cc(C)nc(SCC(=O)Nc2ncc(Cc3cccc4ccccc34)s2)n1
- IC50 [15]: > 100 µM
- IC50 [16]: > 200 µM

Compound: N#Cc1ccc(CNC2CCc3c(sc4ncn(Cc5cccc6cccnc56)c(=O)c34)C2)cc1 (stereo not given)
- inhibition [1]: 97%
- IC50 [2]: 0.39 µM
- IC50 [8]: > 100 µM
- Ratio IC50 (Homo sapiens [9]): > 256
- IC50 [3]: 42.1 µM
- Ratio IC50 (Homo sapiens [11]): 108

Compound: COc1ccc(CNC2CCc3c(sc4ncn(Cc5c(OC)ccc6ccccc56)c(=O)c34)C2)cc1 (stereo not given)
- inhibition [1]: 96%
- IC50 [2]: 0.65 µM
- IC50 [3]: 119 µM

Compound: N#C/C(=C\c1ccc(-c2cc(Cl)ccc2Cl)o1)C(=O)Nc1cccc2ncccc12
- inhibition [13]: Active
- IC50 [17]: > 50 µM
